Hits are enriched below; roughly 3.4% of the tested compounds scored in any of these assays.
TRPML3 ag – activates the human TRPML3 channel. Q8TDD5. HEK293 TRPML3-YFP, Fluo-8 calcium fluorescence; 100% = the carbachol control signal. activation, % at 3 µM. 0.29% of 220,000 active;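 active = activation above its plate's cutoff, the mean activation of the plate's test wells plus 3 SD, cut at about 12% in these data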
Target sequence (Q8TDD5 whole entry, looked up): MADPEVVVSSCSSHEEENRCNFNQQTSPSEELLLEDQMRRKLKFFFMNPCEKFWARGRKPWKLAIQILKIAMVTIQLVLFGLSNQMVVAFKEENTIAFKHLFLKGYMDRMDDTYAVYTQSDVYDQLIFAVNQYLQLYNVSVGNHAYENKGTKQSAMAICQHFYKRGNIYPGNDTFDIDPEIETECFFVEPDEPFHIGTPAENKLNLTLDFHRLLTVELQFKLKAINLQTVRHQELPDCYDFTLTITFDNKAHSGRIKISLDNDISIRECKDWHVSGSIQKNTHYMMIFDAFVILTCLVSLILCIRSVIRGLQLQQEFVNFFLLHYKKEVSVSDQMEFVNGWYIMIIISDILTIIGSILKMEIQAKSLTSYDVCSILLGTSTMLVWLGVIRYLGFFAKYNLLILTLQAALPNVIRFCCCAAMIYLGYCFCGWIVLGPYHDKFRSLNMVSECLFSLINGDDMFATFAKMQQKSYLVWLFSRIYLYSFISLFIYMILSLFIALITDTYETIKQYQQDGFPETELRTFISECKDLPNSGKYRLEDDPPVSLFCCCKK
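system = HEK293 cells stably carrying human TRPML3-YFP | doses = one concentration, 3 µM nominal, 0.3% DMSO | timing = dye loading 1 h 37 °C then 30 min ambient, 125 s read | detection = Fluo-8 calcium dye fluorescence, ex 470-495, em 515-575 nm | benchmarks = high control carbachol 87 µM, low control DMSO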
zfTRPN1 agonist – zebrafish TRPN1 (NompC) channel agonism; activation, % at 3 µM; 0.18% of 220,000 active; HEK293 zebrafish TRPN1-YFP, Fluo-8 calcium fluorescence; 100% = response to 87 µM carbachol;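 active = activation above its plate's cutoff, the mean activation of test wells on that plate plus 3 SD, cut at about 19% in these data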
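System: zebrafish TRPN1-YFP in HEK293 cells / Dosing: 3 µM single point / Timing: dye loading 1 h at 37 °C, then 30 min room temperature / Signal: Fluo-8 calcium fluorescence, excitation 470-495 nm, emission 515-575 nm / Read-out basis: percent activation from peak over basal fluorescence ratio, control-normalized / Control set: high carbachol 87 µM, low DMSO alone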
LANA-H2B inh – blocks KSHV LANA binding to histone H2A/H2B | Q9QR71 | inhibition, % (concentration not given with the values) | cell-free LANA-H2A/H2B peptide, fluorescence polarization | 0.6% of 320,000 active | AID 2629; in the data active = inhibition mostly above about 10%, no sharp cut-off; inactive = mostly below about 6.7%
GPR7 antagonist – blocks human GPR7 receptor signaling; inhibition, % at 4.4 µM; AID 1861; P48145; GPR7-expressing cells, fluorescence antagonist assay; 1.1% of 290,000 active; in the data active = inhibition above about 16%, passing the limit was not always enough;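 note: cells stimulated with the agonist NPW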
TAAR1 antag – antagonists of human TAAR1. CHO RD-HGA16 TAAR1, Fluo-8 calcium fluorescence, antagonist. 1.5% of 360,000 active. Q96RJ0. inhibition, % at 3 µM. AID 624466;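 active = inhibition above a per-plate cutoff, the mean inhibition of test compounds on that plate plus 3 SD, cut at about 49% in these data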
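System: CHO RD-HGA16 cells bearing hTAAR1. Reagent: EC80 β-phenethylamine stimulus. Schedule: seeding 17-24 h prior, 75-min 37 °C, 30-min RT dye loading. Signal: Fluo-8 intracellular calcium dye fluorescence, real-time kinetic reads. Read-out: % inhibition from peak post-agonist over basal fluorescence ratio. Benchmarks: vehicle wells and EC80 agonist wells. Replicates: n of 1.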
TAAR1 agonist – agonists of human TAAR1; Q96RJ0; 0.99% of 360,000 active; activation, % at 3 µM; CHO RD-HGA16 TAAR1, Fluo-8 calcium fluorescence; vehicle wells 0%, saturating PEA agonist 100%;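 active = activation above the mean activation of all test compounds in the run plus 3 SD, cut at about 38% in these data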
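Test system: RD-HGA16 (CHO) cells co-expressing Gα16 and hTAAR1 / Benchmarks: DMSO vehicle as 0%, PEA at EC100 as 100% / Repeats: no replicates (n 1) / Measure: % activation from peak over basal fluorescence ratio, DMSO-to-PEA scaled / Timing: 17-24 h plating, Fluo-8 75 min 37 °C, 30 min RT / Technique: kinetic Fluo-8 calcium fluorescence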
A number is an active result; n = inactive; x = no result given; + = active, no number; ! = not active in a repeat.

SMILES	TRPML3 ag	zfTRPN1 agonist	LANA-H2B inh	GPR7 antagonist	TAAR1 antag	TAAR1 agonist
O=C(C[C@H]1C/C=C\CCCCC(=O)OC[C@H]2CCCN2C1=O)N[C@H](CO)Cc1ccccc1	x	x	n	x	n	n
CNc1cncc(-c2cccc(NS(C)(=O)=O)c2)n1	x	x	x	x	n	n
COC(=O)C[C@@H]1CC[C@H](NC(=O)c2cnccn2)[C@@H](CO)O1	x	x	x	x	n	n
COc1ccc2c(c1OC)C(=O)OC2C1c2c(cc3c(c2OC)OCO3)CCN1C (stereo not given)	n	n	5.3!	n	n	n
CC1CCN(C(=O)CCNS(=O)(=O)c2ccc(Br)cc2)CC1	x	x	24.4	x	n	n
Cc1cccc(C)c1OCc1cc(C(=O)NC2CCC(O)CC2)no1 (stereo not given)	x	x	21	n	n	n
O=C(O)C1CCCCC1C(=O)Nc1ccc(S(=O)(=O)N2CCCC2)cc1 (stereo not given)	x	x	n	n	n	n
O=S(=O)(c1ccc(F)cc1)N1CCc2ccccc21	x	x	n	n	n	n
COc1ccc(NS(=O)(=O)c2cc(NC(=O)c3cncc(Br)c3)ccc2OC)cc1	x	x	n	x	50	n
FC(F)(F)c1ccc(NC(=S)NCc2ccccc2)cc1	n	n	n	24	n	n
C=CCN1C(c2cccc(C(F)(F)F)c2)=CS/C1=C(/C#N)c1nnc(N2CCOCC2)n1-c1ccccc1	61	22	n	n	n	n
O=[N+]([O-])c1ccc(-c2csc(N3CCc4ccccc4C3)n2)cc1	n	n	n	n	n	40
C=CCn1c(=S)[nH]c2ccccc2c1=O	n	n	16.4	n	n	n
N#C/C(=N\Nc1ccccc1)C(N)=S	n	n	n	n	n	n
COc1ccc(C2=NS(=O)(=O)N(C)C(C(=O)Nc3ccc(C(C)=O)cc3)=C2)cc1OC	x	x	n	n	53	n
CC(NC(=O)C(=O)NN=C1CCCCCCCCCCC1)c1ccccc1 (stereo not given)	n	n	12	n	n	n
CC(C)n1ncc2c(C(=O)NCCOc3ccccc3F)cc(C3CC3)nc21	x	x	n	x	50	n
O=C(COC(=O)CCc1nc2ccccc2c(=O)[nH]1)Nc1ccccc1	x	x	24	x	n	n
CC(/C=N/NC(=O)c1nnn(-c2nonc2N)c1C(C)C)=C\c1ccccc1	x	x	n	n	n	n
COc1cc(/C=C2\SC(=S)N(C(C(=O)O)c3ccccc3)C2=O)ccc1O (stereo not given)	27	40	n	n	n	n
Cc1cc(NC(=O)CN2C(=O)/C(=C/c3ccc(C(C)C)cc3)SC2=S)no1	x	x	x	x	n	n
C[C@H]1CN(S(=O)(=O)C(C)(C)C)[C@@H](CCO)/C1=C\CCO	x	x	x	x	n	n
Cc1cc(C(=O)CSc2nnc(-c3ccco3)o2)c(C)n1CC1COc2ccccc2O1 (stereo not given)	n	n	x	19.6	n	n
CCOc1cc(CNCCO)cc(Br)c1OCc1ccccc1Cl	n	n	n	n	n	46
O=C(Nc1cccc2ccccc12)c1cn(-c2ccccc2)nc1-c1cccs1	n	n	n	n	x	x
SMILES	TRPML3 ag	zfTRPN1 agonist	LANA-H2B inh	GPR7 antagonist	TAAR1 antag	TAAR1 agonist
CCCCOCCCNC(=O)C[C@@H]1C[C@@]2(C(=O)OC)CC(C)(C)CC=C2N(Cc2ccccc2)C1=O	x	x	x	x	n	n
CCOC(=O)Cc1nnc(NC(=O)COc2ccc(C)cc2)s1	n	n	n	n	n	38.3
O=C(NCc1ccncc1)[C@@H]1CCCN1C(=O)[C@H]1CCCN1C(=O)c1c(F)cccc1F	x	x	x	x	n	n
Cc1cc(C)c(-c2c(N)cc(Br)cc2Br)c(N)c1	x	x	x	x	n	n
COc1ccc(S(=O)Cc2ccc(C(=O)NCc3cccc(OC)c3)o2)cc1 (stereo not given)	x	x	n	n	n	n
CC(C(=O)Nc1ncn[nH]1)N1C(=O)c2ccccc2C1=O (stereo not given)	n	n	17	n	n	n
CCOC(=O)CNC(=S)N(CCCN1CCN(C)CC1)Cc1cccs1	x	x	n	n	n	n
CCCCN1CC(COc2ccc(OC)cc2)OCCS1(=O)=O (stereo not given)	x	x	x	x	n	n
CCN(CC)c1ccc2c(c1)CCCN2	n	n	20	n	x	x
CCOc1ccccc1C1C2C(=O)N(c3ccccc3)C(=O)C2ON1c1ccccc1 (stereo not given)	n	n	n	n	50	n
Cn1c(SCc2c(F)cccc2Cl)nc2ccccc2c1=O	x	x	x	x	n	n
Oc1ccc(O)c(Cc2nc3ccccc3s2)c1	n	n	n	32.9	n	n
CN(C)CCNC(=O)C(=O)Nc1cc2c3c(c1)CCN3C(=O)CC2	x	x	17	n	n	n
O=c1c2ccc(F)cc2sn1-c1ccccc1	x	x	x	x	n	49
CC1(C)C(=O)Nc2ccccc2N1C(=O)COC(=O)c1cc(S(C)(=O)=O)ccc1Cl	x	x	x	x	n	n
CCC(C)c1ccc(S(=O)(=O)N2CCN(C(=O)c3ccc(Cl)c(S(=O)(=O)N4CCOCC4)c3)CC2)cc1 (stereo not given)	x	x	x	x	n	n
Nc1ccc(CCNc2ncnc3c2ncn3[C@@H]2O[C@H](CO)[C@@H](O)[C@H]2O)cc1	x	x	n	x	n	n
CN(Cc1ccccc1)C(=O)[C@@H]1CCCN1C(=O)[C@@H]1CCCN1C(=O)c1cccc(Cl)c1	x	x	x	x	n	n
COc1ccc(-c2nn(-c3ccccc3)cc2/C=N/O)cc1	x	x	n	n	n	n
Cc1cccc(Oc2ccccc2NC(=O)CN2C(=O)NC3(CCCC3)C2=O)c1	x	x	n	x	n	n
COc1ccccc1C(=O)NCCC(=O)NCC1COc2ccccc2O1 (stereo not given)	x	x	23.3	x	n	n
COc1ccc(/C=N/NC(=O)c2ccc(NC(=O)c3cccc([N+](=O)[O-])c3)cc2)c(OC)c1	n	n	n	n	n	n
Cc1ccc(/C=C2\C(=N)N3N=C(CC(=O)N4CCOCC4)SC3=NC2=O)o1	x	x	18	n	n	n
O=C(CN1CCN(c2ccc(O)cc2)CC1)Nc1ccccc1C(=O)NCCc1ccccc1	x	x	x	x	63	n
CCOc1ccc(C(CC(=O)O)NC(=O)C2c3ccccc3Oc3ccccc32)cc1 (stereo not given)	n	n	n	n	n	n
CCSc1nc2sccc2c(=O)n1-c1ccccc1	x	x	n	n	n	n
CCC(NC(=O)c1cc(COc2cc(C)c(Cl)c(C)c2)on1)c1ccncc1 (stereo not given)	x	x	n	n	n	43.3
